Assay results taken from ChEMBL document CHEMBL1122555, “Design, synthesis, and testing of potential antisickling agents. 3. Ethacrynic acid” (J Med Chem, 1984).

Legend:
Format in all cases: ADME
[1] = Compound was evaluated, at a concentration of 5 mM acid, the solubility ratio is obtained by dividing the solubility of sickle hemoglobin (HbS) with the compound (grams per deciliter) by the solubility of the untreated sample (grams per deciliter); details: 5000 µM
Outline: (§1)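 Sodium salt of acid (made with 1 equiv NaHCO3, 0.18 M stock in 0.15 M phosphate pH 7.4) diluted into HbS (~35 g %, 0.15 M phosphate), deoxygenated with dithionite, sealed in EPR tubes; final drug 5–40 mM. Spun alongside deoxy-HbS buffer control and 40 mM phenylalanine control; solubility at 35 °C, g/dL. Ratio = drug/control solubility; % increase relative to initial minus control; SD reported.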

[2] = Compound was evaluated, at a concentration of 20 mM acid, the solubility ratio is obtained by dividing the solubility of sickle hemoglobin (HbS) with the compound (grams per deciliter) by the solubility of the untreated sample (grams per deciliter); details: 20000 µM; outline: as §1
[3] = Compound was evaluated, at a concentration of 10 mM acid, for its ability to increase the solubility of sickle hemoglobin; details: 10000 µM; outline: as §1
[4] = Compound was evaluated, at a concentration of 40 mM acid, for its ability to increase the solubility of sickle hemoglobin; details: 40000 µM; outline: as §1
[5] = Compound was evaluated, at a concentration of 40 mM acid, the solubility ratio is obtained by dividing the solubility of sickle hemoglobin (HbS) with the compound (grams per deciliter) by the solubility of the untreated sample (grams per deciliter); details: 40000 µM; outline: as §1
[6] = Compound was evaluated, at a concentration of 10 mM acid, the solubility ratio is obtained by dividing the solubility of sickle hemoglobin (HbS) with the compound (grams per deciliter) by the solubility of the untreated sample (grams per deciliter); details: 10000 µM; outline: as §1
[7] = Compound was evaluated, at a concentration of 20 mM acid, for its ability to increase the solubility of sickle hemoglobin; details: 20000 µM; outline: as §1
[8] = Compound was evaluated, at a concentration of 5 mM acid, for its ability to increase the solubility of sickle hemoglobin; details: 5000 µM; outline: as §1
[9] = Compound was evaluated, at a concentration of 40 mM acid, for its ability to increase the solubility of sickle haemoglobin; details: 40000 µM; outline: as §1

Row | SMILES | Solubility ratio [1] | Solubility ratio [2] | HbS solubilized [3] [%] | HbS solubilized [4] [%] | Solubility ratio [5] | Solubility ratio [6] | HbS solubilized [7] [%] | HbS solubilized [8] [%] | HbS solubilized [9] [%]
1 | C=C(CC)C(=O)c1ccc(OCC(=O)O)c(Cl)c1Cl [ETHACRYNIC ACID] | 1.106 | 1.317 | 39.5 | 89.4 | 1.375 | 1.166 | 76.2 | 25.3 | 
2 | O=C(O)COCc1ccc(Br)cc1 | 1.059 | 1.233 | 25.8 | 87.7 | 1.398 | 1.118 | 51 | 13 | 
3 | O=C(O)COCc1ccc(Cl)c(Cl)c1 | 1.087 | 1.321 | 42.6 |  | 1.345 | 1.166 | 82.3 | 22.1 | 88
